Test results as given in ChEMBL document CHEMBL4808254, “Further SAR studies on natural template based neuroprotective molecules for the treatment of Alzheimer's disease” (Bioorg Med Chem, 2021).
The source made the active and inactive calls. The rule behind the calls is not given here.

Legend:
Acetylcholinesterase [1] = target: T1, Acetylcholinesterase (Homo sapiens, UniProt P22303); assay: Inhibition of AChE in human erythrocytes using acetylthiocholine iodide as substrate preincubated with enzyme for 30 mins followed by substrate addition and measured after 30 mins by Ellman's method; assay type: cell-based, Erythrocyte
T1 sequence (P22303 whole entry): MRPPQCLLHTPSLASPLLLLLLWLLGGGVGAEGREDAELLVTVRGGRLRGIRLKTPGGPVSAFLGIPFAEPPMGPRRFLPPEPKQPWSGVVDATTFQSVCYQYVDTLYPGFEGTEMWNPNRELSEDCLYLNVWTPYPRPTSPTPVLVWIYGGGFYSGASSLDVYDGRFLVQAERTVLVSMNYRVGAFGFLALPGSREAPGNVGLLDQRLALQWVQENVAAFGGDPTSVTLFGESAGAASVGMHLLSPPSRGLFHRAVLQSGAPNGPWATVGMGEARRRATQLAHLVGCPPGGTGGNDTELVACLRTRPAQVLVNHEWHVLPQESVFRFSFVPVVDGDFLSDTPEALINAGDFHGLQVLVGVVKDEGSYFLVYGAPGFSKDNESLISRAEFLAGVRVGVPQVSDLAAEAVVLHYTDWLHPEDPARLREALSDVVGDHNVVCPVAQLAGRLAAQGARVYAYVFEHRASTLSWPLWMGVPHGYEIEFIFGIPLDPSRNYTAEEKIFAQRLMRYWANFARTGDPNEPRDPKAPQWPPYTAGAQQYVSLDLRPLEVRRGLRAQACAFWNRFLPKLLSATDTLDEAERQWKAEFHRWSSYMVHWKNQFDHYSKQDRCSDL

Cholinesterase = Cholinesterase (Equus caballus, UniProt P81908); assay: Inhibition of equine serum BChE using butyrylthiocholine iodide as substrate preincubated with enzyme for 30 mins followed by substrate addition and measured after 30 mins by Ellman's method; assay type: cell-free
Cholinesterase, sequence (P81908 whole entry): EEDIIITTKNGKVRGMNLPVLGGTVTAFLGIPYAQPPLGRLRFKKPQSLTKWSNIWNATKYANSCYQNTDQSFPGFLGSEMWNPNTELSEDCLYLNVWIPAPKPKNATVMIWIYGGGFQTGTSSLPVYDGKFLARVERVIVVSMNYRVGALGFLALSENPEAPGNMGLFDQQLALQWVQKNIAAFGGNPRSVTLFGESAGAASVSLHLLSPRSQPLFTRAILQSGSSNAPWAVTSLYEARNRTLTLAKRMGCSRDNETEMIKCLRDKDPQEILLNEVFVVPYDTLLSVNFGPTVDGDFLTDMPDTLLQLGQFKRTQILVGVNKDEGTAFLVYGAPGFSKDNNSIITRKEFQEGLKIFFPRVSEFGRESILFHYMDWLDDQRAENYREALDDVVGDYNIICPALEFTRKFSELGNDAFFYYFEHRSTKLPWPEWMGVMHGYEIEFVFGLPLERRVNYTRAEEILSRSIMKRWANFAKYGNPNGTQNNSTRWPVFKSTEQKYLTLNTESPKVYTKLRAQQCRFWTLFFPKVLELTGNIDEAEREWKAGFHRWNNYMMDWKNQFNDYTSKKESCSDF
Method in brief: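 Equine BChE (0.06 U/mL) preincubated with a range of inhibitor concentrations, 37 °C, 30 min. BTCI (15 mM) then added for 30 min, followed by DTNB (1.5 mM). A415 recorded. Mean ± SD of two or three independent experiments, each in triplicate.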

[2] = Antioxidant activity assessed as DPPH radical scavenging activity at 20 uM measured after 25 mins by microplate reader based assay relative to control; assay type: functional
Method in brief: (§1)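 Test compound at serial concentrations (single 20 µM for percent values) mixed 1:1 with 200 µM DPPH in methanol; 25 min at 37 °C with shaking at 300 rpm; absorbance read at 517 nm. Percent scavenging taken against DPPH control; IC50 is the concentration that removes 50% of radical. Mean ± SD of three independent experiments.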

[3] = Antioxidant activity assessed as DPPH radical scavenging activity measured after 25 mins by microplate reader based assay; assay type: functional; method in brief: as §1
Acetylcholinesterase [4] = target: T1, Acetylcholinesterase; assay: Inhibition of AChE in human erythrocytes using acetylthiocholine iodide as substrate at 20 uM preincubated with enzyme for 30 mins followed by substrate addition and measured after 30 mins by Ellman's method relative to control; assay type: cell-based; conditions: Erythrocyte, time 60.0 min
Method in brief: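 hAChE (0.022 U/mL) preincubated with inhibitor at 20 µM, 37 °C, 30 min. ATCI (1.5 mM) then added and incubated a further 30 min, followed by DTNB (0.15 mM). Absorbance read at 415 nm. % inhibition = [(Ac − Ai)/Ac] × 100 against an uninhibited enzyme. Mean ± SD of two or three experiments run in triplicate.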

Acetylcholinesterase [5] = target: T1, Acetylcholinesterase; assay: Mixed inhibition of human erythrocyte AChE using different concentration of acetylthiocholine iodide as substrate preincubated with enzyme for 30 mins by Lineweaver-Burk plot analysis; assay type: tissue-based
Method in brief: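 hAChE preincubated with inhibitor at three concentrations, 37 °C, 30 min. ATCI added at 0.5, 1.0, 1.5, 2.0 and 2.5 mM, then DTNB (0.15 mM). A415 recorded. Lineweaver-Burk double-reciprocal analysis used to assign the mechanism. Duplicate runs; mean ± SD of two independent experiments.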

[6] = target: Cholinesterase (Equus caballus) (UniProt P81908); assay: Mixed inhibition of equine serum BChE using different concentration of butyrylthiocholine iodide as substrate preincubated with enzyme for 30 mins by Lineweaver-Burk plot analysis; assay type: cell-free
Cholinesterase (Equus caballus), sequence (P81908 whole entry): as above
Method in brief: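 eqBChE preincubated with inhibitor at three concentrations, 37 °C, 30 min. BTCI added at 5, 10, 15, 20 and 25 mM, then DTNB (1.5 mM). Absorbance read at 415 nm. Double-reciprocal 1/[S] vs 1/V plots used to assign inhibition type. Duplicate runs; mean ± SD of two independent experiments.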

[7] = Permeability of the compound in PBS buffer at pH 7.4 at 500 uM incubated for 18 hrs by PAMPA-BBB assay
[8] = target: Cholinesterase (Equus caballus) (UniProt P81908); assay: Inhibition of equine serum BChE using butyrylthiocholine iodide as substrate at 20 uM preincubated with enzyme for 30 mins followed by substrate addition and measured after 30 mins by Ellman's method relative to control; assay type: cell-free; conditions: time 60.0 min
Method in brief: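 Equine BChE (0.06 U/mL) preincubated with inhibitor at 20 µM, 37 °C, 30 min. BTCI (15 mM) then added and incubated a further 30 min, followed by DTNB (1.5 mM). Absorbance read at 415 nm. % inhibition taken relative to an enzyme-only control. Mean ± SD of two or three experiments run in triplicate.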

[9] = Metal chelating activity assessed as mole fraction required to show 1:1 stoichiometry for compound-Fe3+ complex formation measured after 24 hrs in presence Fecl3.6H2O by Job's plot analysis
Method in brief: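 Stoichiometry by molar-ratio titration of compound against FeCl3 in methanol (0–10 ratio) at room temperature with UV spectra recorded. Job's plot built from Fe(III) mole fraction against absorbance. Means of duplicate runs.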

N2a [10] = assay: Cytotoxicity against mouse N2a cells assessed as effect on cell viability at 0.01 to 20 uM measured after 24 hrs by MTT assay; assay type: cell-based; conditions: dose 0.01-20 µM
Method in brief: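 Neuro2a cells seeded at 1 × 10^4/well and left overnight to adhere. Exposed to 0.01, 0.1, 1, 2.5, 5, 10 or 20 µM in triplicate for 24 h at 37 °C in 5% CO2. Viability then read by MTT and expressed as percent of untreated cells. Mean ± SE of three independent experiments.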

N2a [11] = assay: Neuroprotective activity against H2O2-induced neurotoxicity in mouse N2a cells assessed as increase in cell viability at 1 to 20 uM preincubated for 24 hrs followed by co-incubation with H2O2 and measured after 24 hrs by MTT assay; assay type: functional, cell-based; conditions: dose 1-20 µM, time 48.0 hrs
Method in brief: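 N2a cells seeded at 1 × 10^4/well and left overnight. Pre-incubated 24 h with 1, 2.5, 5, 10 or 20 µM, then co-incubated with 600 µM H2O2 for a further 24 h. MTT added for 4 h at 37 °C and formazan extracted in 0.04 N HCl/isopropanol for 1 h. OD read at 570 nm; viability as percent of untreated control. Three independent experiments, mean ± SEM.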

Mus musculus = assay: Reversal of scopolamine induced cognitive memory impairment in C57BL/6 mouse assessed as escape latency time at 10 mg/kg, po administered 30 mins prior to scopolamine injection daily for 14 days by Morris water maze test (reference value: 50.11 +/-5.91 secs); assay type: functional; conditions: time 14 day
[12] = Metal chelating activity assessed as compound-Fe3+ complex formation at 600 uM measured after 24 hrs at pH 7.4 in presence Fecl3.6H2O by UV-Vis spectroscopic analysis
Method in brief: (§2)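 600 µM compound and 600 µM FeCl3·6H2O, both in methanol, mixed in equal volume and shaken at 1000 rpm for 24 h at 25 °C, then UV-scanned. For pH 7.4, diluted DIPEA added before rescanning. Spectra recorded from 300 to 700 nm, with the d–d region at 400–700 nm. Run in duplicate.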

[13] = Metal chelating activity assessed as compound-Fe3+ complex formation at 600 uM measured after 24 hrs at pH 4.2 in presence Fecl3.6H2O by UV-Vis spectroscopic analysis; method in brief: as §2

| SMILES | IC50 (Acetylcholinesterase [1]) [µM] | IC50 (Cholinesterase) [µM] | Activity [2] [%] | IC50 [3] [µM] | inhibition (Acetylcholinesterase [4]) [%] | also measured |
| --- | --- | --- | --- | --- | --- | --- |
| COc1cc(/C=C/C(=O)NCC(=O)NCCc2c[nH]c3ccccc23)ccc1O | 1.42 | 3.14 | 38.5 | 29.1 | – | – |
| COc1cc(/C=C/C(=O)N2CCN(Cc3ccccc3C#N)CC2)ccc1O | – | 14.9 | – | – | 45.4 | – |
| COc1cc(/C=C/C(=O)N2CCN(Cc3cccc(F)c3)CC2)ccc1O | 13.1 | 14 | 40.2 | 26.6 | – | inhibition (Acetylcholinesterase [5]): Active; inhibition [6]: Active; Papp at 18 h, 500 µM [7]: 9.57 ×10⁻⁶ cm/s |
| COc1cc(/C=C/C(=O)N2CCN(Cc3cccc(C)c3)CC2)ccc1O | – | 14.7 | 26.3 | 66 | 45.5 | – |
| COc1cc(/C=C/C(=O)N2CCN(Cc3ccc(F)cc3)CC2)ccc1O | 14.5 | 14.8 | 23.1 | 51.9 | – | – |
| COc1cc(/C=C/C(=O)N2CCN(Cc3cccc(Cl)c3)CC2)ccc1O | 15.4 | 14.8 | 23.1 | 61.5 | – | – |
| COc1cc(/C=C/C(=O)NCC(=O)NCCc2c[nH]c3ccc(Cl)cc23)ccc1O | 0.84 | 1.29 | 47.3 | 23.6 | – | – |
| COc1cc(/C=C/C(=O)O)ccc1O [FERULATE] | – | – | 33.1 | 58.3 | 15.1 | inhibition [8]: 17.1% |
| COc1cc(/C=C/C(=O)N2CCN(Cc3ccc(C)cc3)CC2)ccc1O | – | 14.8 | – | – | 43.2 | – |
| COc1cc(/C=C/C(=O)NCCC(=O)Nc2ccccc2)ccc1O | 14.8 | 16.4 | 10.6 | 95.6 | – | – |
| COc1cc(/C=C/C(=O)N2CCN(Cc3ccc(Cl)cc3)CC2)ccc1O | – | 15.9 | 32.4 | 62.4 | 37.3 | – |
| COc1cc(/C=C/C(=O)N2CCN(Cc3ccccc3)CC2)ccc1O | 13.3 | – | 38.4 | 31.3 | – | inhibition [8]: 45.1% |
| COc1cccc(NC(=O)CCNC(=O)/C=C/c2ccc(O)c(OC)c2)c1 | 2.41 | 11.3 | 21.3 | – | – | – |
| COc1cccc(N2CCN(C(=O)/C=C/c3ccc(O)c(OC)c3)CC2)c1 | – | – | – | 62 | – | – |
| COc1cc(/C=C/C(=O)NCC(=O)Nc2ccc3[nH]ccc3c2)ccc1O | – | – | – | 57.4 | – | – |
| COc1cc(/C=C/C(=O)N2CCN(Cc3ccccc3Cl)CC2)ccc1O | – | 15.2 | – | – | 47 | – |
| COc1cccc(CN2CCN(C(=O)/C=C/c3ccc(O)c(OC)c3)CC2)c1 | 15.2 | – | – | – | – | inhibition [8]: 49.1% |
| COc1cc(/C=C/C(=O)N2CCN(Cc3cccc(C#N)c3)CC2)ccc1O | – | 14.7 | – | – | 42.4 | – |
| COc1ccc(CN2CCN(C(=O)/C=C/c3ccc(O)c(OC)c3)CC2)cc1 | 16.4 | – | 30.5 | 46.4 | – | inhibition [8]: 45.1% |
| COc1cc(/C=C/C(=O)N2CCN(Cc3ccc(C#N)cc3)CC2)ccc1O | – | 15.6 | – | – | 39.4 | – |
| COc1ccc2[nH]cc(CCNC(=O)CNC(=O)/C=C/c3ccc(O)c(OC)c3)c2c1 | 0.96 | 1.23 | 51.9 | 20.2 | – | inhibition (Acetylcholinesterase [5]): Active; inhibition [6]: Active; Activity [9]: 50%; Activity (N2a [10]): Non-Toxic; Activity (N2a [11]): Active; Papp at 18 h, 500 µM [7]: 8.51 ×10⁻⁶ cm/s; Time (Mus musculus): 32.28 s; Activity [12]: Active; Activity [13]: Active |
| COc1cc(/C=C/C(=O)N2CCN(Cc3ccccc3C)CC2)ccc1O | – | 15.1 | – | – | 43.1 | – |
| COc1cc(/C=C/C(=O)NCCC(=O)Nc2ccc(Cl)cc2)ccc1O | 5.32 | 7.13 | 18.7 | 84.2 | – | – |
| COc1cc(/C=C/C(=O)N2CCN(Cc3ccccc3F)CC2)ccc1O | – | 15.9 | – | – | 34.2 | – |
| COc1cc(/C=C/C(=O)N2CCN(Cc3cccc([N+](=O)[O-])c3)CC2)ccc1O | – | 14.6 | – | – | 38.8 | – |
